The results in this text go back to ChEMBL document CHEMBL1129363, “(S)-13-[(dimethylamino)methyl]-10,11,14,15-tetrahydro-4,9:16, 21-dimetheno-1H, 13H-dibenzo[e,k]pyrrolo[3,4-h][1,4,13]oxadiazacyclohexadecene-1,3(2H)-d ione (LY333531) and related analogues: isozyme selective inhibitors of protein kinase C beta” (J Med Chem, 1996).

Series [1] concerns the target Proto-oncogene tyrosine-protein kinase Src (Homo sapiens, UniProt P12931). Briefly: Inhibition of src kinase.
The nature of series [2]: Effective concentration for 50% inhibition of endothelial cell based plasminogen activity relative to control by beta-PDBu stimulation. The series is classed as functional. A digest of the protocol: (§1)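 Bovine retinal capillary endothelial cells (passages 3–10), grown to confluence (10⁵ cells/well) in EGM with 10% FBS, switched to DME/10% FBS 24 h before assay; treated with 4β-PDBu plus compound in DMSO, 37 °C, 48 h. Lysate (25 mM NH₄OH, 0.5% Triton X-100) incubated with plasminogen and 1 mM chromogenic substrate, 25 °C 45 min, A410 against urokinase/tPA standard curve.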

The target in series [3] is T1, Protein kinase C epsilon type (Homo sapiens, UniProt Q02156).
T1 sequence (Q02156 whole entry): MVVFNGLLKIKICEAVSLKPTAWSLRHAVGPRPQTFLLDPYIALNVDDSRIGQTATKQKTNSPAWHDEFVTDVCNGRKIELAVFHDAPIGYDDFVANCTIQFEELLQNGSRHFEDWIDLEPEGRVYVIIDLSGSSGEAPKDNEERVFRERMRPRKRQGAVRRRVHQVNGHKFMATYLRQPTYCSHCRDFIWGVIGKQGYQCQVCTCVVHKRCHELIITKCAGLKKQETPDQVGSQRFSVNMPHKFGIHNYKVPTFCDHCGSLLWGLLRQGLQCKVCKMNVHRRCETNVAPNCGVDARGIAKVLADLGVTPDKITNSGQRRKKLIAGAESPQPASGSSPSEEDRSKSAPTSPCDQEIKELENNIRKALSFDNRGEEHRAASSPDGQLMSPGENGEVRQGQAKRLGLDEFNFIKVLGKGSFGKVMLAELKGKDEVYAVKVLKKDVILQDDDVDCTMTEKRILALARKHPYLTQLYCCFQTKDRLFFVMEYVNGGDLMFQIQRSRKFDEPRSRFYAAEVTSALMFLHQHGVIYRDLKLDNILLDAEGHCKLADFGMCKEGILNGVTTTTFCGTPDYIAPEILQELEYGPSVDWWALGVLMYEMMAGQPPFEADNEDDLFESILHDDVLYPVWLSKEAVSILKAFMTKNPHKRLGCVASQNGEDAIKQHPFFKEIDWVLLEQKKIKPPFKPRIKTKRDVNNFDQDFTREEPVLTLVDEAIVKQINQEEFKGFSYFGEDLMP
Briefly: Inhibition of Protein kinase C epsilon.

A short description of series [4]: Inhibition of rat brain Casein kinase II.
A short description of series [5]: Inhibition of Bovine heart cAMP-dependent protein kinase. On the set-up: species or system Bos taurus. A digest of the protocol:
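Bovine heart cAMP-dependent kinase catalytic subunit with 200 µg/mL histone type HL substrate in 20 mM HEPES pH 7.5, 10 mM MgCl₂, 30 µM [γ-³²P]ATP; inhibitor in DMSO; 30 °C, 10 min; TCA-stopped, precipitate filtered and scintillation-counted. Average of at least three independent determinations from eight-point titration curves.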

The target in series [6] is Protein kinase C eta type (Homo sapiens, UniProt P24723). Briefly: Inhibition of Protein kinase C eta.
Chain of Protein kinase C eta type (P24723 whole entry): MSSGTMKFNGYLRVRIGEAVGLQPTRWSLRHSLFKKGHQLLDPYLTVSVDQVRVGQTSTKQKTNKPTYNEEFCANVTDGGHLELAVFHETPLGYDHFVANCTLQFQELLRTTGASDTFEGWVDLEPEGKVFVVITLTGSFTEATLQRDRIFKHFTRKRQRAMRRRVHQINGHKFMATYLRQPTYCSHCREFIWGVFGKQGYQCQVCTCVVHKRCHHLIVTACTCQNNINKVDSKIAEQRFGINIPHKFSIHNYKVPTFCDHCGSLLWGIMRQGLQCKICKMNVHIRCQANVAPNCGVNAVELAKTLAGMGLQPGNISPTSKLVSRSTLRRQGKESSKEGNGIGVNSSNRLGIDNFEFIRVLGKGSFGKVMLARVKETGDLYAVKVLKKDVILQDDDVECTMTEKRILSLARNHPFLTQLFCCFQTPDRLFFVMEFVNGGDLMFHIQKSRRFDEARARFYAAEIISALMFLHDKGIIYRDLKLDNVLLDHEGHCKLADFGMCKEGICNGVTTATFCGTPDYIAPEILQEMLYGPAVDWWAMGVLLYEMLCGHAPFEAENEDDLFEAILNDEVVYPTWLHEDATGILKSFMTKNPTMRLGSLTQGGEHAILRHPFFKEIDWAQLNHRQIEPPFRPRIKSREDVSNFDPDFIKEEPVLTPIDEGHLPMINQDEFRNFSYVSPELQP
Series [7] has as its target T2, Protein kinase C zeta type (Homo sapiens, UniProt Q05513).
T2 sequence (Q05513 whole entry): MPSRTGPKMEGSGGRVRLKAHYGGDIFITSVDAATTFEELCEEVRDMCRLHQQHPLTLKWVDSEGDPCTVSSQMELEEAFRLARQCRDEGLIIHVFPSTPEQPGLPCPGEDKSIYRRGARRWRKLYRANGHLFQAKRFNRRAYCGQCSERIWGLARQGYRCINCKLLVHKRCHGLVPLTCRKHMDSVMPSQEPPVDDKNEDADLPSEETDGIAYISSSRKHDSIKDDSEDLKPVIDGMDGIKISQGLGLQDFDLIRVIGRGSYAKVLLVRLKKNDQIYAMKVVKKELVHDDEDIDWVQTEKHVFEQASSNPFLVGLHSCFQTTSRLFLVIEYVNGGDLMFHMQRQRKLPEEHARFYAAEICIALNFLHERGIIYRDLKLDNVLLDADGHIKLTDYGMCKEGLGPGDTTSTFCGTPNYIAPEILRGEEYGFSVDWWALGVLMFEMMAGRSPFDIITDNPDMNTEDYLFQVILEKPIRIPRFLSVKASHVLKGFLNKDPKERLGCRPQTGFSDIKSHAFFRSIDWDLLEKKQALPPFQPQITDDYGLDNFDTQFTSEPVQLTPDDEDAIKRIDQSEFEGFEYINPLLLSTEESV
Briefly: Inhibition of Protein kinase C zeta.

Series [8] is described as follows: Effective dose against plasminogen activator activity stimulated by phorbol ester in endothelial cells. The series is classed as functional. As to conditions: Endothelial cell; read-out: ED50 (the source's name).
For series [9], the target named is Protein kinase C gamma type (Homo sapiens, UniProt P05129). Briefly: Inhibition of Protein kinase C gamma.
Series [10] concerns the target Protein kinase C delta type (Homo sapiens, UniProt Q05655). In words: Inhibition of Protein kinase C delta.
Series [11] in a line: Effective concentration for 50% inhibition of endothelial cell- based plasminogen activator activity relative to control by beta-PDBu stimulation. The series is classed as functional. A digest of the protocol: as §1
In series [12] the target is T3, Protein kinase C beta type (Homo sapiens, UniProt P05771). Briefly: Inhibition of Protein kinase C beta 2.
T3 sequence (P05771 whole entry): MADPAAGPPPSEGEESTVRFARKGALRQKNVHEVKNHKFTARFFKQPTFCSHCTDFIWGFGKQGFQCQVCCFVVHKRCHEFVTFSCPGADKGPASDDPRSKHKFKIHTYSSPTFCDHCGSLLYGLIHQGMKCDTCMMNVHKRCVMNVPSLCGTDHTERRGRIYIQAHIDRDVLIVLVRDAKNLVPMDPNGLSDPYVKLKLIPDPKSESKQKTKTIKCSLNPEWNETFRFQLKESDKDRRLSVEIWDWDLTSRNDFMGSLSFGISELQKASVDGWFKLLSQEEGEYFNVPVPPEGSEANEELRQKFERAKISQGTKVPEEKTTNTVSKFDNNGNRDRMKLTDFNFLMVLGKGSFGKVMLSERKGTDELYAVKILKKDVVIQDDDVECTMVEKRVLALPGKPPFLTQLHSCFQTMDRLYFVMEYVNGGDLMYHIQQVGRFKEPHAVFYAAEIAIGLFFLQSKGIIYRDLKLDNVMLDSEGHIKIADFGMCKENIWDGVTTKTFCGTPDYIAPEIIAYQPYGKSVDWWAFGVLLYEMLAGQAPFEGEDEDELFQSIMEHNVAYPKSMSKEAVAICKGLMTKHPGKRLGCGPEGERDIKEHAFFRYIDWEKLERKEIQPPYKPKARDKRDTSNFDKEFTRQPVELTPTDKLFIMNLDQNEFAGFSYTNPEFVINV
Series [13] has as its target T3, Protein kinase C beta type. Briefly: Inhibition of Protein kinase C beta 1.
Series [14] in a line: Concentration for 50% cell death determined by lysosomal staining in the neutral red viability assay. As to conditions: read-out: Tox50. A digest of the protocol:
(§2)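 Bovine retinal capillary endothelial cells, passages 3–10, were grown to confluence (10⁵ cells/well) in EGM with 10% FBS. Medium was switched to DME with 10% FBS 24 h before the assay. Compound in DMSO was added for 48 h at 37 °C. Viability was read by neutral red lysosomal staining, and the value is the concentration giving 50% cell death.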

In series [15] the target is Protein kinase C (PKC). Briefly: (§3) Inhibition of rat brain Protein kinase C.
For series [16], the target named is Protein kinase C alpha type (Homo sapiens, UniProt P17252). In words: Inhibition of Protein kinase C alpha.
The nature of series [17]: Inhibition of purified mammalian brain calcium [Ca(2+)]/Calmodulin dependent kinase.
Series [18] in a line: Effective concentration for 50% inhibition of Endothelial cell- based plasminogen activator activity relative to control by beta-PDBu stimulation. The series is classed as functional. A digest of the protocol: as §1
For series [19], the target named is Protein kinase C (PKC). The series is described as §3. A digest of the protocol:
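Purified rat-brain PKC was used as enzyme. Values are averages of at least three independent determinations, each from an eight-point titration curve.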
This is another data set of the same source.

Series [20] in a line: Concentration for 50% cell death determined by lysosomal staining in the neutral red viability assay. As to conditions: read-out: Tox50. A digest of the protocol: as §2

Chain of Proto-oncogene tyrosine-protein kinase Src (P12931 2-536 limits assumed): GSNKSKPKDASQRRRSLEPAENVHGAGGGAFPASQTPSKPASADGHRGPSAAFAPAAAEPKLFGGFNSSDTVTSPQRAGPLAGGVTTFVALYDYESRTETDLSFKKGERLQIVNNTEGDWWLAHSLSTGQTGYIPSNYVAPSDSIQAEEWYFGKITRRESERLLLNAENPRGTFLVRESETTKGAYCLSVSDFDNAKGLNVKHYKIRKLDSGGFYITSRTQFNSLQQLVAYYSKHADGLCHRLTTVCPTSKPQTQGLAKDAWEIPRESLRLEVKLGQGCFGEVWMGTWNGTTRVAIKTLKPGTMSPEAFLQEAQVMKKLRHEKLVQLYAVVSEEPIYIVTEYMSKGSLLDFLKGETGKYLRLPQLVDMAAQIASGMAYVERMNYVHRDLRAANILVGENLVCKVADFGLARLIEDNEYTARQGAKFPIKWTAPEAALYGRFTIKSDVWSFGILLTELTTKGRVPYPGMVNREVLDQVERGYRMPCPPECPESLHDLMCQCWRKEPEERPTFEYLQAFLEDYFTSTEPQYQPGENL
Chain of Protein kinase C delta type (Q05655 whole entry): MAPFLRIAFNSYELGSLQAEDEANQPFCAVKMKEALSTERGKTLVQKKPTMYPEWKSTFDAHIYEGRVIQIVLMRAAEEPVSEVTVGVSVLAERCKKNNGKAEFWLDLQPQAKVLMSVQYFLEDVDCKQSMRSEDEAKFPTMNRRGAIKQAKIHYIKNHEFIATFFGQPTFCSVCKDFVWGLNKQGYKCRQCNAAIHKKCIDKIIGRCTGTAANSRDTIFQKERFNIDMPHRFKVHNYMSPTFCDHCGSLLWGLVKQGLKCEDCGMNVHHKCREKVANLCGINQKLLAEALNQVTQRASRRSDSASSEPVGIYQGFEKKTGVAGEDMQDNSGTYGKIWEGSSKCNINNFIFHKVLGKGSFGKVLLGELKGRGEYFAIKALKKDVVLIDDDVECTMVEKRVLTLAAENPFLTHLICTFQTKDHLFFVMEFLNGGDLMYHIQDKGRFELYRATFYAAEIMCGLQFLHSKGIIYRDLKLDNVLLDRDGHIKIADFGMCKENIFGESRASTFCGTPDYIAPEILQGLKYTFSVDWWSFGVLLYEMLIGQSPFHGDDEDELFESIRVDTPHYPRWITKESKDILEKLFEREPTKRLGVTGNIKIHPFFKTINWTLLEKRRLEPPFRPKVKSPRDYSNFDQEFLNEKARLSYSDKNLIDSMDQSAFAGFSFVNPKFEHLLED

With `O=C1NC(=O)C2=C1c1cn(c3ccccc13)CCO[C@H](CO)CCn1cc2c2ccccc21`, the IC50 was > 100 µM in series [1]; 79 µM in [3]; > 100 µM in series [4]; > 100 µM in [5]; 0.3 µM in [6]; 8.7 µM in series [7]. Inhibition in [9] was half-maximal at 2 µM (IC50). The EC50 in series [2] and in series [8] was 3 µM each time.

Regarding `CNC[C@@H]1CCn2cc(c3ccccc32)C2=C(C(=O)NC2=O)c2cn(c3ccccc23)CCO1`, the IC50 in [10] was found to be 0.17 µM; in series [3], 1.1 µM; in [5] it was 49 µM; in [6], 0.031 µM; in [9] it was 0.27 µM. The EC50 in series [11] and in series [8] was 0.24 µM each time.

In the case of `O=C1NC(=O)C2=C1c1cn(c3ccccc13)CCO[C@H](CN1CCOCC1)CCn1cc2c2ccccc21`, the IC50 is 0.038 µM in [12]; 2 µM in series [10]; > 5 µM in series [3]; 1.7 µM in series [6]; 0.049 µM in [13]; > 5 µM in series [7]. This compound also yielded an IC50 in series [9] of 2.5 µM. In addition, the EC50 in series [8] is 3.5 µM. Also, the CC50 in series [14] was > 20 µM.

On to `O=C1NC(=O)C2=C1c1cn(c3ccccc13)CCO[C@H](CNS(=O)(=O)c1ccccc1)CCn1cc2c2ccccc21`, for which the IC50 is > 100 µM in series [1]; 10 µM against Protein kinase C (PKC) [15]; 0.88 µM in series [10]; > 5 µM in series [16]; > 5 µM in [3]; > 100 µM in [4]. The IC50 in series [5] was > 100 µM; in series [6], 1.9 µM; in [7], > 5 µM; in series [9] it was > 5 µM. Besides, the EC50 in series [11] and in [8] was > 2 µM each time. In addition, the CC50 in series [14] was > 2 µM.

Turning to `NC[C@@H]1CCn2cc(c3ccccc32)C2=C(C(=O)NC2=O)c2cn(c3ccccc23)CCO1`, the IC50 in [17] is 2.7 µM; in series [1], 89 µM; in series [10] it was 2.6 µM; in series [16], 1.1 µM; in [3], > 5 µM; in [4] it was > 100 µM. Also, the values for the IC50 in [5], in series [6] and in [9] were 83 µM, 0.24 µM and 2.1 µM, respectively. Also, the EC50 in series [11] and in series [8] was 7.5 µM in each case. For the same compound, the CC50 in [14] is > 20 µM.

Turning to `O=C1NC(=O)C2=C1c1cn(c3ccccc13)CCO[C@H](CNCc1ccccc1)CCn1cc2c2ccccc21`, the IC50 in [1] is > 100 µM; in series [12], 0.31 µM; at Protein kinase C (PKC) [15] it was 4.2 µM; in series [10], 7.8 µM; in [16], 6.3 µM; in series [3], 57 µM. In addition, the IC50 in series [4] is > 100 µM; in [5] it was > 100 µM; in series [6], 2.5 µM; in series [13], 0.33 µM; in series [7], 54 µM; in series [9] it was 6.5 µM. The EC50 in series [11] and in [8] was 4.3 µM each time. In addition, the CC50 in series [14] was > 20 µM.

On to `O=C1NC(=O)C2=C1c1cn(c3ccccc13)CCO[C@H](CN1CCCC1)CCn1cc2c2ccccc21`, for which the half-maximal inhibitory concentration (IC50) was 5.3 µM in series [17]; 11 µM in series [1]; 3.3 µM in series [10]; 3.5 µM in series [16]; 3.8 µM in series [3]; > 100 µM in series [4]. Also, the IC50 in series [5] is > 100 µM; in [6], 0.35 µM; in series [9], 2.2 µM. The EC50 in series [11] and in [8] was 0.55 µM each time. In series [14], the CC50 is > 10 µM.

In the case of `CN1CCN(C[C@@H]2CCn3cc(c4ccccc43)C3=C(C(=O)NC3=O)c3cn(c4ccccc34)CCO2)CC1`, the IC50 in series [12] is 0.024 µM; in [10] it was 2.8 µM; in [3], > 5 µM; in [6], 2 µM; in [13] it was 0.03 µM; in [7] it was > 5 µM. Besides, inhibition in series [9] was half-maximal at 3.2 µM (IC50). Further, the EC50 in series [18] and in series [8] was 0.55 µM each time. For the same compound, the CC50 in series [14] was > 20 µM.

In the case of `CN(C)C[C@@H]1CCn2cc(c3ccccc32)C2=C(C(=O)NC2=O)c2cn(c3ccccc23)CCO1` [RUBOXISTAURIN], the IC50 in [17] was 6.2 µM; against Protein kinase C (PKC) [19] it was 0.32 µM; in series [4], > 100 µM; in series [5], > 100 µM; in series [6], 0.052 µM; in series [9], 0.3 µM. Moreover, the EC50 in [8] stood at 0.21 µM. Moreover, the CC50 in [20] was > 20 µM.

For the compound `CN[C@@H]1C[C@H]2O[C@@](C)([C@@H]1OC)n1c3ccccc3c3c4c(c5c6ccccc6n2c5c31)C(=O)NC4` [STAUROSPORINE], the 50% inhibitory concentration (IC50) in series [17] amounted to 0.004 µM. For the same compound, in series [14], the CC50 was < 0.02 µM.
